Test results as given in publication PMC7226283 (Cancer Science, 2020).
Peptide text beside a SMILES is read from it. * marks the point of attachment. Cbz = O=C(OCc1ccccc1)*

Legend:
KRASm/TP53‐ HCT116 cells = experiment: MTS cell viability assay, KRASm/TP53‐ HCT116; assay type: cell-based; conditions: for recovery of the efficacy of L‐OHP on KRASm/TP53‐ HCT116 cells / cell growth rate of KRASm/TP53‐ HCT116 cells: Figure S2, Bay11‐7082 5 μM, TPCA1 20 μM, 72 hours; for recovery of the efficacy of L‐OHP on KRASm/TP53‐ HCT116 cells: MG132 0.5 μM with L‐OHP 4 μM; for cell growth rate of KRASm/TP53‐ HCT116 cells: MG132 0.5 μM; for IC50: read-out: IC50 on KRASm/TP53‐ HCT116 cells, MTS assay, 72 hours post-treatment, n = 3
Summary of the method: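 HCT116 KRASm/TP53- cells were grown in RPMI1640 with 10% FBS and 1% penicillin/streptomycin at 37°C, 5% CO2, and plated at 4 × 10^5 per well. After 24 h, Bay11-7082 (0, 5 μM), TPCA1 (0, 20 μM) or MG132 (0, 0.5 μM), all in DMSO, were added with L-OHP (0 or 4 μM). Viability was read by MTS after 72 h.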

KRASm/TP53w HCT116 cells = experiment: MTS cell viability assay, KRASm/TP53w HCT116; assay type: cell-based; conditions: read-out: IC50 on KRASm/TP53w HCT116 cells, 72 hours post-treatment, n = 3
Summary of the method: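 ATCC parental HCT116 (KRAS mutant/TP53 wild-type) grown in RPMI1640 with 10% FBS and 1% penicillin/streptomycin at 37°C, 5% CO2. Seeded at 4 × 10^5 cells/well; test compound in DMSO added after 24 h at six levels (0–10 μM or 0–25 μM series). Viability by MTS tetrazolium read-out after 72 h. IC50 reported as mean ± SD, n = 3.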

Safety = assay type: in vivo, mice
Summary of the method: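 Female BALB/c nude mice (6 weeks old, 7-8 per group) received s.c. KRASm/TP53w HCT116 cells (4 × 10^6) and were grouped by stratified randomization on tumor volume on day 9 after implant (day 0). L-OHP was given i.p. on days 0, 3, 7, 10, 14 and 17; controls got saline 10 mL/kg. Body weight was taken on days 0, 7, 14 and 21, with hematology and biochemistry on day 21 blood. Mean ± SD; Student's t test.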

[1] = test system: NF‐κB activity in KRASm/TP53w HCT116 cells; experiment: NF‐κB activity luciferase assay, KRASm/TP53w HCT116; assay type: cell-based; conditions: 3 hours treatment
Summary of the method: (§1)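 Reporter assay: cells seeded at 5 × 10^4/well. After 1 day, shifted to RPMI1640 with 1% FBS for 24 h. Cotransfected by lipofection with NF‑κB‑RE luc2P luciferase plasmid plus CMV‑β‑galactosidase plasmid. 3 h later, test compound added at various concentrations in 1% FBS medium for 3 h. Cells lysed; activity expressed as luciferase/β‑galactosidase.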

[2] = test system: NF‐κB activity in KRASm/TP53‐ HCT116 cells; experiment: NF‐κB activity luciferase assay, KRASm/TP53‐ HCT116; assay type: cell-based; conditions: 3 hours treatment
Summary of the method: as §1

proteasome = experiment: Proteasome activity in vitro
[3] = day 21, L‐OHP 8 mg/kg i.p. twice a week for 3 weeks
[4] = day 21, monotherapies compared to the control group, combination compared to L‐OHP monotherapy

Row | Molecule | recovery of the efficacy of L‐OHP on KRASm/TP53‐ HCT116 cells (KRASm/TP53‐ HCT116 cells) | cell growth rate of KRASm/TP53‐ HCT116 cells (KRASm/TP53‐ HCT116 cells) | IC50 (KRASm/TP53w HCT116 cells) [µM] | IC50 (KRASm/TP53‐ HCT116 cells) [µM] | other results
1 | Cc1ccc(S(=O)(=O)/C=C/C#N)cc1 [Bay11‐7082] | did not recover the efficacy of L‐OHP | suppressed cell growth rates |  |  | 
2 | O=C1[O][Pt]2([NH][C@@H]3CCCC[C@H]3[NH]2)[O]C1=O [L‐OHP, oxaliplatin] |  |  | 1.7 | 4.8 | hemoglobin compared to the control group (Safety; [3]): significantly decreased; platelet count compared to the control group (Safety; [3]): significantly decreased; white blood cell count compared to the control group (Safety; [3]): significantly decreased; ALT level (Safety; [4]): elevated; AST level (Safety; [4]): elevated
3 | CC(C)C[C@@H](C=O)NC(=O)[C@H](CC(C)C)NC(=O)[C@H](CC(C)C)NC(=O)OCc1ccccc1 [MG132] (Cbz-Leu-Leu-Leu-aldehyde) |  | suppressed cell growth rates |  |  | 
4 | NC(=O)Nc1sc(-c2ccc(F)cc2)cc1C(N)=O [TPCA1] | did not recover the efficacy of L‐OHP | suppressed cell growth rates |  |  | 
5 | curcumin |  |  | 20 | 17.4 | NF‐κB activity (luciferase/β‐galactosidase) [1]: suppressed NF‐κB activity in a dose‐dependent manner; NF‐κB activity (luciferase/β‐galactosidase) [2]: suppressed NF‐κB activity in a dose‐dependent manner; proteasome activity in vitro (proteasome): suppresses proteasome activity
